Experimental data published in publication PMC4948641 (ChemMedChem, 2015).
Where “and” joins values, the source holds several entries; their conditions need not be identical. Identical values can stand only once.

Assays:
[1] = test system: mitochondrial permeability transition pore (PTP); assay: Ca2+-induced mitochondrial swelling assay; assay type: biochemical; conditions: read-out: mitochondrial swelling EC50; isolated mouse liver mitochondria; 50 μM Ca2+
Outline: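 Mitochondria isolated from mouse liver take up 50 μM Ca2+ to trigger pore-dependent swelling. Swelling is followed across a range of test compound concentrations. Data are the average ± SEM of ≥ 4 experiments.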

IMM potential = assay: Rhodamine 123 uptake counterscreen; assay type: biochemical; conditions: read-out: Rh123 uptake EC50, isolated mouse liver mitochondria
Outline: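 Isolated mouse liver mitochondria took up rhodamine 123 as a read-out of inner-membrane potential. The test compound was applied in a concentration series, and interference with Rh123 uptake was recorded. Values are the average ± SEM of ≥4 experiments.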

[2] = test system: mitochondrial permeability transition pore (PTP); assay: Ca2+ retention capacity; assay type: biochemical; conditions: isolated mouse liver mitochondria
Outline: (§1)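 Isolated mouse liver mitochondria from wild-type or CyPD-knockout mice were used. Ca2+ retention capacity was taken as the amount of Ca2+ needed to open the pore. Mitochondria were treated across a concentration range of test compound or solvent, and results were expressed as the compound-to-solvent CRC ratio. Values are the average ± SEM of ≥4 experiments.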

[3] = test system: mitochondrial permeability transition pore (PTP); assay: CRC assay in CyPD-null mouse liver mitochondria; assay type: biochemical
Outline: as §1

[4] = test system: mitochondrial permeability transition pore (PTP); assay: CRC of permeabilized HeLa cells; assay type: cell-based, human
Outline: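 Ca2+ retention capacity was measured in permeabilized HeLa cells, 0.8 million cells per condition. The test compound was applied across a concentration range. Results are expressed as the compound-to-solvent CRC ratio, average ± SEM of ≥4 experiments.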

[5] = aqueous solubility in 1xPBS; assay type: physicochemical
[6] = chemical stability with 5x DTT; assay type: physicochemical
aqueous stability = assay type: physicochemical
[7] = plasma protein binding, human; assay type: in vitro ADME
[8] = plasma protein binding, mouse; assay type: in vitro ADME
plasma stability, human = assay type: in vitro ADME
plasma stability, mouse = assay type: in vitro ADME
PAMPA permeability = assay type: in vitro ADME; conditions: Pe
BBB PAMPA permeability = assay type: in vitro ADME; conditions: pH 7.4
[9] = hepatic microsome stability, human; assay type: in vitro ADME; conditions: liver microsomes, hepatic microsome stability (% remaining after 1 h)
[10] = hepatic microsome stability, mouse; assay type: in vitro ADME; conditions: liver microsomes, hepatic microsome stability (% remaining after 1 h)
[11] = toxicity towards Fa2N-4 immortalized human hepatocytes; assay type: cell-based; conditions: human, Fa2N-4 immortalized hepatocytes
[12] = test system: Fa2N-4 immortalized human hepatocytes; assay: as above; assay type: cell-based
[13] = test system: isolated mouse liver mitochondria; assay: mitochondrial respiration in isolated mouse liver mitochondria; assay type: biochemical
Outline: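 Isolated mouse liver mitochondria were treated with the test compound or solvent, and respiration was measured. Results are expressed as respiratory control ratio, reflecting the capacity to generate ATP. Values are the average ± SEM of ≥4 experiments.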

HeLa cells [14] = assay: oxygen-consumption rate of intact HeLa cells; assay type: cell-based, human; conditions: ≤ 10 μM
HeLa cells [15] = assay: HeLa cell proliferation after 24-hour treatment; assay type: cell-based, human; conditions: ≤ 10 μM
Outline: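 HeLa cells were treated with the test compound at the indicated concentrations for 24 hours, and proliferation was then assessed. Values are the average ± SEM of ≥4 experiments.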

## O=C(Nc1ccc(CN2CCCCC2)cc1)c1cc(Cl)cc(OCc2ccccc2)c1 [Compound 4, 3-(benzyloxy)-5-chloro-N-(4-(piperidin-1-ylmethyl)phenyl)benzamide]
[1]
  EC50: 0.28 ± 0.024 µM
IMM potential
  EC50: 24.5 ± 1.12 µM
[2]; 12.5 μM, compound-to-solvent CRC ratio
  CRC/CRC0 at 12.5 μM: 19.5 ± 1.7
[2]
  maximum CRC ratio relative to CsA-treated mitochondria: about 4 times
[3]
  increase in CRC in CyPD-null mouse liver mitochondria: 7 fold
[4]
  effect on CRC of permeabilized HeLa cells: concentration-dependent increase
[5]; pH 5, aqueous buffer
  solubility: 22.8 µg/mL and 52.5 µM
[5]; pH 6.2, aqueous buffer
  solubility: 22.6 µg/mL and 52.1 µM
[5]; pH 7.4, aqueous buffer
  solubility: 0.64 µg/mL and 1.5 µM
[6]
  chemical stability with 5× DTT, % parent remaining after 8 h: 91%
Aqueous stability
  aqueous stability (1:1 PBS/acetonitrile), % parent remaining after 48 h: 93.4%
[7]
  fraction unbound at 1 μM: 0.008
  fraction unbound at 10 μM: 0.008
[8]
  fraction unbound at 1 μM: 0.007
  fraction unbound at 10 μM: 0.017
Plasma stability, human
  remaining at 3 h: 39%
Plasma stability, mouse
  remaining at 3 h: 35%
PAMPA permeability; Donor pH 5.0, Acceptor pH 7.4
  Papp: 1300 ×10⁻⁶ cm/s
PAMPA permeability; Donor pH 6.2, Acceptor pH 7.4
  Papp: 1340 ×10⁻⁶ cm/s
BBB PAMPA permeability
  Papp: 113 ×10⁻⁶ cm/s
[9]; +NADPH
  remaining at 1 h: 61%
[9]; -NADPH
  remaining at 1 h: 67%
[10]; +NADPH
  remaining at 1 h: 30%
[10]; -NADPH
  remaining at 1 h: 74%
[11]
  CC50: 32 µM
[12]
  selectivity, Fa2N-4 LC50 compared to mitochondrial swelling EC50: 114 fold
[13]; 5 μM
  effect on ATP synthesis: no effect
[13]; ≤ 10 μM, isolated mouse liver mitochondria
  respiratory control ratios, FCCP-stimulated and oligomycin-sensitive respiration: No significant differences
HeLa cells [14]
  FCCP-stimulated and oligomycin-sensitive respiration (OCR): No significant differences
HeLa cells [15]
  effect on HeLa cell proliferation: no effect
